The text below walks through data of PubChem BioAssay AID623950 (Broad Institute, 2012).

Active and inactive are the calls of the source.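 The calls were made as follows: active = compounds lowering cell ATP signal with fitted IC50 at most twice the highest tested dose; inconclusive = flat fit with 30 to 70% signal loss, or poor fit; inactive = the rest.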 Where only a bound is given, the exact number is not on record here.

Test system in the first test: not listed separately
As to the kind of experiment: HeLa cell cytotoxicity, dose response, cytotoxicity control for pyoverdine inhibitor project, CellTiter-Glo luminescence, dry powder samples (AID 623950). Conditions: HeLa viability, CellTiter-Glo ATP luminescence; at 50 µM (top of the series). A digest of the protocol: (§1)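 Measured by: CellTiter-Glo luminescence as viability measure / Test system: HeLa cells / Amount: 2,500 cells per well / Doses: compound dose series in threefold dilution steps / Timing: cell growth 24 h at 37 °C, then 48 h compound exposure / Medium: phenol red-free DMEM, 10% FBS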
Consider `CCCCC(C#N)c1ccccc1OC(F)(F)F` (stereo not drawn), for which the activity change, negative = toxicity was 8.75% (inactive).
For the compound `N#Cc1cccc(C(C#N)c2ccc(Cl)cc2F)n1` (stereo not drawn), the activity change, negative = toxicity is 4.41% (inactive).
The same measure, in the same setting: under `CC(C#N)(c1ccc(Cl)cc1)c1ccc(C(F)(F)F)cn1` (stereo not drawn) stands -9.2% (inactive).
Still for that read-out and setting: as for `Cc1ccc(C(C#N)c2ccc(F)cc2)nc1C#N` (stereo not drawn), the figure is -12.8% (inactive).
The same measure, in the same setting: as for `CC(C)CC(C#N)c1ccc(Cl)cc1` (stereo not drawn), the figure is -0.673% (inactive); as for `N#CC(c1cccc(C(F)(F)F)n1)c1ccc(Cl)cc1F` (stereo not drawn), -5.15% (inactive); as for `N#CC(c1cccc(Cl)n1)c1ccc(Cl)cc1F` (stereo not drawn), -3.91% (inactive).
With `N#CC(c1ccc(Cl)cc1)c1ccc(C(F)(F)F)cn1` (stereo not drawn), the activity change, negative = toxicity is -0.58% (inactive).
Same read-out and setting: as for `CCCCC(C#N)c1ccc(C(F)(F)F)cc1` (stereo not drawn), the figure is 4.97% (inactive).
As for `N#CC(c1ccc(F)cc1)c1cccc(C(F)(F)F)n1` (stereo not drawn), the activity change, negative = toxicity is 4.89% (inactive).
Same read-out and setting: as for `N#CC(c1ccc(C(F)(F)F)cc1)c1cccc(Cl)n1` (stereo not drawn), the figure is -3.15% (inactive).
Regarding `N#Cc1cccc(C(C#N)c2ccccc2OC(F)(F)F)n1` (stereo not drawn), the activity change, negative = toxicity was -3.3% (inactive).
On the same count and under the same terms, as for `N#CC(c1cccc(C(F)(F)F)n1)c1ccccc1OC(F)(F)F` (stereo not drawn), the figure is 6.21% (inactive).
The same measure, in the same setting: under `N#Cc1cccc(C(C#N)c2ccc(Cl)cc2Cl)n1` (stereo not drawn) stands 7.33% (inactive); under `Cc1ccc(C(C#N)c2ccc(Cl)cc2)nc1` (stereo not drawn), 4.52% (inactive).
Regarding `N#CC(c1ccc(Cl)cc1Cl)c1ncccc1Cl` (stereo not drawn), the activity change, negative = toxicity is -10.4% (inactive).
Still for that read-out and setting: as for `N#CC(CC1CC1)c1ccc(Cl)cc1` (stereo not drawn), the figure is 4.91% (inactive).
On the same count and under the same terms, under `N#CC(c1ccc(Cl)cc1)c1ccc(Cl)cn1` (stereo not drawn) stands -2.34% (inactive); under `COc1cccc(C(C#N)c2ccc(F)cc2)n1` (stereo not drawn), -7.47% (inactive); under `N#Cc1cccc(C(C#N)c2ccc(Cl)cc2)n1` (stereo not drawn), -0.235% (inactive).
Still for that read-out and setting: as for `CCCCC(C#N)c1ccc(Cl)cc1` (stereo not drawn), the figure is 1.19% (inactive).
For `CCCC(C#N)c1ccc(Cl)cc1` (stereo not drawn), the activity change, negative = toxicity was 2.14% (inactive).
The same measure, in the same setting: under `N#CC(c1ccc(Cl)cc1)c1ncccc1Cl` (stereo not drawn) stands -0.68% (inactive).
On the same count and under the same terms, under `Cc1ccc(C(C#N)c2ccccc2OC(F)(F)F)nc1C#N` (stereo not drawn) stands -0.14% (inactive).
For the compound `N#CC(c1ccc(C(F)(F)F)c(Cl)n1)c1ccccc1OC(F)(F)F` (stereo not drawn), the activity change, negative = toxicity is -4.77% (inactive).
Consider `N#CC(c1ccc(Cl)cc1)c1cccc(C(F)(F)F)n1` (stereo not drawn), for which the activity change, negative = toxicity is -8.05% (inactive).
Still for that read-out and setting: under `Cc1cccc(C(C#N)c2ccc(Cl)cc2)n1` (stereo not drawn) stands -4.38% (inactive); under `N#CC(c1cccc(Cl)n1)c1ccccc1OC(F)(F)F` (stereo not drawn), -11% (inactive); under `CCCCC(C#N)c1ccc(Cl)cc1F` (stereo not drawn), -1.43% (inactive).
The same measure, in the same setting: under `CCCCC(C#N)c1ccc(Cl)cc1Cl` (stereo not drawn) stands 0.128% (inactive); under `CCCCC(C#N)c1ccc(F)cc1` (stereo not drawn), 4.15% (inactive).

Another test relates to HeLa viability, CellTiter-Glo ATP luminescence. The test is described as above.
Conditions: not given
In short, it runs like this:
as §1
Consider `N#CC(c1ccc(F)cc1)c1ccc(C(F)(F)F)c(Cl)n1` (stereo not drawn), for which the IC50 (in general, the concentration that gives 50% inhibition) is 35.7 µM.
On the same count and under the same terms, under `N#CC(c1cccc(Cl)n1)c1ccc(Cl)cc1Cl` (stereo not drawn) stands > 100 µM (inactive); under `N#CC(c1ccc(C(F)(F)F)c(Cl)n1)c1ccc(Cl)cc1Cl` (stereo not drawn), 26.7 µM.
Same read-out and setting: as for `N#CC(c1ccc(C(F)(F)F)cc1)c1cccc(C(F)(F)F)n1` (stereo not drawn), the figure is > 100 µM (inactive); as for `Cc1ccc(C(C#N)c2ccc(Cl)cc2)nc1C#N` (stereo not drawn), > 100 µM (inactive).
Same read-out and setting: as for `N#CC(c1ccc(C(F)(F)F)cc1)c1ccc(C(F)(F)F)c(Cl)n1` (stereo not drawn), the figure is 38.1 µM; as for `N#CC(c1ccc(C(F)(F)F)c(Cl)n1)c1ccc(Cl)cc1F` (stereo not drawn), 48.4 µM.
